Reference: ChEMBL document CHEMBL1140866, “New pyrazoline bearing 4(3H)-quinazolinone inhibitors of monoamine oxidase: synthesis, biological evaluation, and structural determinants of MAO-A and MAO-B selectivity” (Bioorg Med Chem, 2009)
pIC50, pKi: −log10 of the molar value.

Tests used:
[1] = biological target: T1, Amine oxidase [flavin-containing] A (Rattus norvegicus, UniProt P21396); test: Inhibition of MAO-A in rat liver homogenate after 60 mins by Lineweaver-Burke plot; assay type: tissue-based; settings: for Activity: rat, 1 h, TDE = time-dependent effect
T1 sequence (P21396 whole entry): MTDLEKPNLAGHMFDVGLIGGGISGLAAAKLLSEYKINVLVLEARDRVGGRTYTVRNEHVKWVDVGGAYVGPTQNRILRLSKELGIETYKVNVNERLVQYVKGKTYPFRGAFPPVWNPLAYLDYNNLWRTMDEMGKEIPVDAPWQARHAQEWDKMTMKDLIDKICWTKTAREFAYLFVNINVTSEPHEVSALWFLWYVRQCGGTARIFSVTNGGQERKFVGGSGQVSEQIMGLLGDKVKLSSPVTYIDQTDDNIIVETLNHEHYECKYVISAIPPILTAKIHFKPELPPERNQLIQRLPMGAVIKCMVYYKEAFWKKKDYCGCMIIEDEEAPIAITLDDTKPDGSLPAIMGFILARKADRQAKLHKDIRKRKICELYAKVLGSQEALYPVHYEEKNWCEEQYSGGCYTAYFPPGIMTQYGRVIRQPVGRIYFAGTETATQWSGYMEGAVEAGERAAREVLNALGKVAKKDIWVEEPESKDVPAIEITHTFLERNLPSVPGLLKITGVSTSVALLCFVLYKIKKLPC

[2] = biological target: T1, Amine oxidase [flavin-containing] A; test: Inhibition of MAO-A in rat liver homogenate after 60 mins by residual activity plot; assay type: tissue-based
[3] = biological target: T2, Amine oxidase [flavin-containing] B (Rattus norvegicus, UniProt P19643); test: Inhibition of MAO-B in rat liver homogenate after 60 mins by residual activity plot; assay type: tissue-based
T2 sequence (P19643 whole entry): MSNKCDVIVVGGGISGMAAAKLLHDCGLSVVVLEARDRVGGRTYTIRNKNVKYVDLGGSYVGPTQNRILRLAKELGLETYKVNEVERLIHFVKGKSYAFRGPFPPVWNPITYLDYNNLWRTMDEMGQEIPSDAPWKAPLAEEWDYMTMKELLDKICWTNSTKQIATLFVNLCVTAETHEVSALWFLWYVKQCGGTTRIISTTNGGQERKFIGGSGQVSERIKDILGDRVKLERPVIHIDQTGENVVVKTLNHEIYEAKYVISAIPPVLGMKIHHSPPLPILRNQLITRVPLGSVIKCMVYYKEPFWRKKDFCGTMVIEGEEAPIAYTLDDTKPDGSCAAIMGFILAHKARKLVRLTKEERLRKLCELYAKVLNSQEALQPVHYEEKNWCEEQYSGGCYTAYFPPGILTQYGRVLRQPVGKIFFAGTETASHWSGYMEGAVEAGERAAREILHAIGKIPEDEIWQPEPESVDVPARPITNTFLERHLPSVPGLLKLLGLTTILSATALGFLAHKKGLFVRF

Mus musculus [4] = test: Antidepressant activity in albino mouse assessed as immobility time at 100 mg/kg, ip by forced swim test; assay type: functional; settings: route intraperitoneal
How it was run: (§1)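 Mice given compounds i.p. at 100 mg/kg in DMSO/water (1:4), about 0.1 mL, 1 h before testing; controls got 0.1 mL vehicle; n = 7–8. Housed eight per cage, 20 ± 2 °C, 12 h light/dark. Each animal did the plus-maze first, then forced swim.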

[5] = biological target: T2, Amine oxidase [flavin-containing] B; test: Inhibition of MAO-B in rat liver homogenate after 60 mins by Lineweaver-Burke plot; assay type: tissue-based; settings: for Activity: rat, 1 h, TDE = time-dependent effect
Mus musculus [6] = test: Anxiolytic activity in albino mouse assessed as total number of entries into arms at 100 mg/kg, ip by plus-maze test; assay type: functional; settings: route intraperitoneal; how it was run: as §1
Mus musculus [7] = test: Anxiolytic activity in albino mouse assessed as time spent on closed arm at 100 mg/kg, ip by plus-maze test; assay type: functional; parameters: unit not given here; settings: route intraperitoneal; how it was run: as §1
Mus musculus [8] = test: Antidepressant activity in albino mouse assessed as immobility time at 5 mg/kg, ip by forced swim test; assay type: functional; settings: route intraperitoneal
Mus musculus [9] = test: Anxiolytic activity in albino mouse assessed as total number of entries into arms at 5 mg/kg, ip by plus-maze test; assay type: functional; settings: route intraperitoneal
Mus musculus [10] = test: Anxiolytic activity in albino mouse assessed as time spent on closed arm at 5 mg/kg, ip by plus-maze test; assay type: functional; settings: route intraperitoneal

pKi [1] | Activity [1] | pIC50 [2] | pIC50 [3] | pKi [5] | Activity [5] | Structure (SMILES) | Activity (Mus musculus [4]) [%] | arm entries (Mus musculus [6]) [entries] | Activity (Mus musculus [7]) | Activity (Mus musculus [8]) [%] | arm entries (Mus musculus [9]) [entries] | Activity (Mus musculus [10]) [%]
5.99 | tde | 5.35 | 3.40 | 5.00 | tde | COc1ccc(C2CC(c3ccccc3)=NN2c2nc3ccccc3c(=O)n2C)cc1 (centres undefined) | 58 | 5.37 | 162.43 |  |  | 
5.57 | tde | 5.43 | 3.38 | 4.73 | tde | Cn1c(N2N=C(c3ccccc3)CC2c2ccc(Cl)cc2)nc2ccccc2c1=O (centres undefined) | 42.37 | 4.12 | 154.75 |  |  | 
6.05 | tde | 5.99 | 3.40 | 5.24 | tde | Cn1c(N2N=C(c3ccccc3)CC2c2cccc(Cl)c2)nc2ccccc2c1=O (centres undefined) | 26.25 | 3.75 | 218.25 |  |  | 
5.59 | tde | 5.35 | 3.32 | 5.10 | tde | Cc1ccc(C2CC(c3ccccc3)=NN2c2nc3ccccc3c(=O)n2C)cc1 (centres undefined) | 43.25 | 3.87 | 178.25 |  |  | 
5.93 | tde | 5.77 | 3.31 | 4.98 | tde | Cn1c(N2N=C(c3ccccc3)CC2c2ccc(Br)cc2)nc2ccccc2c1=O (centres undefined) | 65.12 | 3.25 | 230 |  |  | 
 |  |  |  | 4.99 |  | O=C(NCCN1CCOCC1)c1ccc(Cl)cc1 [MOCLOBEMIDE] |  |  |  | 54.3 | 6.15 | 250.72
